Consider two molecules from ChEMBL document CHEMBL4732044, “Discovery of a promising agent IQZ23 for the treatment of obesity and related metabolic disorders” (Eur J Med Chem, 2020).

The source made the active and inactive calls.

For series [1], the system named is 3T3-L1. The experiment in a line: Lipid lowering activity in mouse 3T3-L1 cells assessed as adipogenic cocktail-induced triglyceride levels at 1 uM incubated for 6 days by GPO-POD assay relative to control. In kind it is functional. The following applies: time 6 day. A digest of the protocol: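 Confluent 3T3-L1 cells were treated from day 0 in cocktail (IBMX, dexamethasone, insulin) for 3 days, then re-dosed in insulin medium for 3 more days. For dose–response, concentrations were 0–10 µM (0.01, 0.1, 0.3, 1, 3, 10). On day 6, cells were lysed in 0.2% Triton X-100 and TG was measured by GPO-POD and normalized to BCA protein as % of control. EC50 was fitted from the dose–response. N = 4.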

Series [2] has as its system 3T3-L1. Description: Activation of AMPK pathway in mouse 3T3-L1 cells assessed as increase in TFAM mRNA expression at 1 uM after 24 hrs by RT-qPCR analysis. The class given is cell-based. The following applies: filed as activator. For orientation: In qPCR the cycle at which signal appears reflects the starting amount.
Series [3] concerns 3T3-L1. Description: Activation of AMPK pathway in mouse 3T3-L1 cells assessed as increase in ACSL mRNA expression at 1 uM after 24 hrs by RT-qPCR analysis. The following applies: filed as activator. In kind it is cell-based.
Series [4] is described as follows: Half life in Sprague-Dawley rat at 2 mg/kg, iv up to 24 hrs by LC-MS/MS analysis. The following applies: in vivo.
Series [5] is described as follows: MRT(0 to infinity) in Sprague-Dawley rat at 2 mg/kg, iv up to 24 hrs by LC-MS/MS analysis. The following applies: in vivo.
The nature of series [6]: Apparent volume of distribution in Sprague-Dawley rat at 2 mg/kg, iv up to 24 hrs by LC-MS/MS analysis. The following applies: in vivo, read-out: Vz.
The subject of series [7] is 3T3-L1. The experiment in a line: Cytotoxicity against mouse 3T3-L1 cells assessed as change in LDH releasing level at 5 uM after 6 days by LDH releasing assay. The class given is cell-based. The following applies: 3t3-l1, 144 h, time 6 day. A digest of the protocol: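 Differentiating 3T3-L1 cells were treated at 5 µM for 6 days. Plates were centrifuged and LDH activity in the supernatant was read at 490 nm. Release was expressed as fold = (treated − blank)/(control − blank), with untreated cells as blank and vehicle-differentiated control set to 1.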

For series [8], the system named is 3T3-L1. Description: Inhibition of mouse 3T3-L1 cells adipocyte differentiation assessed as reduction in adipogenic cocktail-induced PPARgamma protein expression at 0.3 to 1 uM after 24 hrs by Western blot analysis. The class given is functional, cell-based. The conditions noted are these: dose 0.3-1 µM. Put shortly:
(§1)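 3T3-L1 preadipocytes were exposed to adipogenic cocktail with compound (0.3 or 1 µM) and harvested on day 1. Lysates were resolved by SDS-PAGE, immunoblotted (primary antibody overnight at 4 °C, HRP secondary) and quantified by densitometry normalized to actin.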

Series [9] concerns 3T3-L1. Description: Inhibition of mouse 3T3-L1 cells adipocyte differentiation assessed as reduction in adipogenic cocktail-induced SREBP-1c protein expression at 0.3 to 1 uM after 24 hrs by Western blot analysis. In kind it is functional, cell-based. The conditions noted are these: dose 0.3-1 µM. Put shortly:
as §1
On the technique in general: A western blot detects proteins with antibodies after separation by electrophoresis.

Series [10] has as its system 3T3-L1. Description: Inhibition of mouse 3T3-L1 cells adipocyte differentiation assessed as reduction in adipogenic cocktail-induced fatty acid synthase protein expression at 0.3 to 1 uM after 6 days by Western blot analysis. The class given is functional, cell-based. The conditions noted are these: dose 0.3-1 µM, time 6.0 day. A digest of the protocol:
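3T3-L1 preadipocytes were differentiated with cocktail for 3 days, then insulin medium for 3 days, with compound (0.3 or 1 µM) present throughout. Cells were harvested on day 6 and proteins measured by Western blot, with densitometry normalized to actin.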

For series [11], the system named is 3T3-L1. The experiment in a line: Activation of AMPK pathway in adipogenic cocktail-induced mouse 3T3-L1 cells assessed as increase in AMP to ATP ratio at 0.3 to 1 uM after 24 hrs. The class given is cell-based. The conditions noted are these: filed as activator, dose 0.3-1 µM.
The test system of series [12] is 3T3-L1. Description: Activation of AMPK pathway in adipogenic cocktail-induced mouse 3T3-L1 cells with SiRNA-induced AMPKalpha knock down assessed as decrease in C/EBPalpha protein expression at 1 uM after 24 hrs by Western blot analysis. In kind it is cell-based. A digest of the protocol:
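3T3-L1 cells at 80% density transfected with 50 nM AMPKα siRNA or negative control for 24 h. Once confluent, differentiated with adipogenic cocktail with or without compound. Protein by Western blot normalized to actin. TG measured by GPO-POD kit, normalized to BCA protein, expressed as % of control.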

In series [13] the test system is C2C12. Description: Activation of AMPK pathway in mouse C2C12 cells assessed as increase in glucose uptake at 0.3 to 1 uM after 6 hrs by 2-NBDG/Hoechst 33342 staining based Confocal microscopic method. In kind it is cell-based. The conditions noted are these: filed as activator, dose 0.3-1 µM. Put shortly: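 C2C12 myoblasts kept in DMEM with 10% FBS and 1% penicillin/streptomycin at 37 °C under 5% CO2.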

The test system of series [14] is 3T3-L1. Description: Activation of AMPK pathway in mouse 3T3-L1 cells assessed as increase in PCG1alpha mRNA expression at 0.3 to 1 uM after 24 hrs by RT-qPCR analysis. The following applies: filed as activator, dose 0.3-1 µM. In kind it is cell-based.
Series [15] relates to 3T3-L1. Description: Activation of AMPK pathway in mouse 3T3-L1 cells assessed as increase in TFAM mRNA expression at 0.3 to 1 uM after 24 hrs by RT-qPCR analysis. The class given is cell-based. The conditions noted are these: filed as activator, dose 0.3-1 µM.
For series [16], the system named is 3T3-L1. Description: Activation of AMPK pathway in mouse 3T3-L1 cells assessed as increase in CPT1beta mRNA expression at 0.3 to 1 uM after 24 hrs by RT-qPCR analysis. In kind it is cell-based. The following applies: filed as activator, dose 0.3-1 µM.
Series [17] has as its system Mus musculus. The experiment in a line: Antiobesity activity in high fat diet-induced obese C57BL/6J mouse model assessed as decrease in calorie intake at 20 mg/kg, ip administered for every other days for 6 weeks. In kind it is functional, organism-based. Put shortly:
(§2)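 Male C57BL/6J mice (7–8 weeks) fed HFC diet (60% fat, 1% cholesterol) for up to 14 weeks. From week 9, given 20 mg/kg i.p. every other day for 6 weeks in saline with 10% ethanol and 10% castor oil, or vehicle. Body weight and food intake recorded daily. At end, mice fasted 6 h, anesthetized, and blood collected into EDTA. Plasma chemistry run on an auto-analyzer; insulin by ultra-sensitive ELISA.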

In series [18] the test system is Mus musculus. The experiment in a line: Antiobesity activity in high fat diet-induced obese C57BL/6J mouse model assessed as decrease in AUC of ITT at 20 mg/kg, ip administered for every other days for 6 weeks by ITT method. The class given is functional, organism-based. A digest of the protocol: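 Male C57BL/6J mice on HFC diet dosed i.p. For GTT, after 3 weeks of treatment: 6 h fast, then i.p. glucose 2 g/kg. For ITT, after 6 weeks: 6 h fast, then i.p. insulin 0.4 U/mouse. Tail-vein glucose measured at 0, 15, 30, 60 and 120 min; AUC calculated.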

Series [19] deals with Mus musculus. Description: Antiobesity activity in high fat diet-induced obese C57BL/6J mouse model assessed as decrease in TG level at 20 mg/kg, ip administered for every other days for 6 weeks by Oil-red O staining based assay. In kind it is functional, organism-based. A digest of the protocol:
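Male C57BL/6J mice on HFC diet, dosed 20 mg/kg i.p. every other day for 6 weeks. Tissues fixed in 4% formaldehyde, paraffin-embedded, cut into 4 µm sections and stained with H&E or Oil-red O. Six random fields per sample scored blind.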

Series [20] deals with Mus musculus. Description: Antiobesity activity in high fat diet-induced obese C57BL/6J mouse model assessed as AST level at 20 mg/kg, ip administered for every other days for 6 weeks by auto-analyzer method (reference value: 341.6 +/- 23.8 U/L). The class given is functional. A digest of the protocol:
as §2

Series [21] relates to Mus musculus. Description: Antiobesity activity in high fat diet-induced obese C57BL/6J mouse model assessed as creatinine level at 20 mg/kg, ip administered for every other days for 6 weeks by auto-analyzer method (reference value: 14.9 +/- […]). In kind it is functional. Put shortly: as §2

As a reminder, the half-life is the time needed for the level to fall by half in the phase considered. Lower therefore signals rapid decline. What is called MRT inf is a mean duration of stay, worked out from the concentration-time curve. Consider `CN(C)CCCNc1nc(-c2[nH]c3ccccc3c2C=O)nc2ccccc12`, for which, in series [1], the Activity turned out to be 20.8%. The result in [2] and in series [3] was Active. Further, the half-life in series [4] is 188 min. Further, the mean residence time MRT inf in [5] came out at 3.56 h. The Vd in series [6] amounted to 33.8 L/kg.
`COc1ccc2[nH]c(-c3nc(NCCCCN4CCCC4)c4ccccc4n3)c(C=O)c2c1`: the values for the Activity entry in [7], in series [20] and in [21] were “Non-Toxic”, 163.7 U/L and 14.5 µM, respectively. Also, the inhibition result in series [8], in series [9] and in series [10] was “Active” throughout. In addition, the outcome in [11], in series [13], in series [14], in series [15], in series [16] and in series [18] was Active. The result in series [19] was Active. Also, the outcome in series [12] and in [17] was inactive.
